In ChEMBL document CHEMBL1154934, “Identification of piperazine-bisamide GHSR antagonists for the treatment of obesity” (Bioorg Med Chem Lett, 2010):

How the values were obtained:
[1] = target: T1, Growth hormone secretagogue receptor type 1 (Homo sapiens, UniProt Q92847); test: Antagonist activity at human GHSR expressed in CHOK1 cells assessed as inhibition of ghrelin-induced intracellular calcium flux by aequorin flash luminescence assay; assay type: functional, cell-based, CHO-K1
How it was run: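 Aequorin flash luminescence in CHO-K1 cells stably co-expressing human ghrelin receptor and aequorin. […] IC50 values are means of three determinations.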

[2] = target: Growth hormone secretagogue receptor type 1 (Rattus norvegicus) (UniProt O08725); test: Agonist activity at rat GHSR expressed in CHO cells assessed as increase in ghrelin-induced [3H]IP accumulation at 10 uM after 1 hr by scintillation counting relative to ghrelin; assay type: functional, cell-based
How it was run: (§1)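 CHO cells stably expressing human or rat GHSR labelled 12 h with 3H-inositol (1 µCi/mL in DMEM), then exposed to ghrelin or compound at 37 °C for 1.0 h. Lysis with 20 mM formic acid, 4 °C, 4 h. Extract taken onto SPA beads, 12 h in the dark, then radioactivity counted. IP accumulation expressed as % of maximal ghrelin response at 10, 1.0 and 0.1 µM.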

[3] = target: Sodium-dependent dopamine transporter (Homo sapiens, UniProt Q01959); test: Inhibition of DAT
D(3) dopamine receptor = D(3) dopamine receptor (Homo sapiens, UniProt P35462); test: Inhibition of dopamine D3 receptor
Histamine H2 receptor = Histamine H2 receptor (Homo sapiens, UniProt P25021); test: Inhibition of histamine H2 receptor
[4] = target: T2, 5-hydroxytryptamine receptor 2C (Homo sapiens, UniProt P28335); test: Inhibition of 5HT2C (receptor)
T2 sequence (P28335 whole entry): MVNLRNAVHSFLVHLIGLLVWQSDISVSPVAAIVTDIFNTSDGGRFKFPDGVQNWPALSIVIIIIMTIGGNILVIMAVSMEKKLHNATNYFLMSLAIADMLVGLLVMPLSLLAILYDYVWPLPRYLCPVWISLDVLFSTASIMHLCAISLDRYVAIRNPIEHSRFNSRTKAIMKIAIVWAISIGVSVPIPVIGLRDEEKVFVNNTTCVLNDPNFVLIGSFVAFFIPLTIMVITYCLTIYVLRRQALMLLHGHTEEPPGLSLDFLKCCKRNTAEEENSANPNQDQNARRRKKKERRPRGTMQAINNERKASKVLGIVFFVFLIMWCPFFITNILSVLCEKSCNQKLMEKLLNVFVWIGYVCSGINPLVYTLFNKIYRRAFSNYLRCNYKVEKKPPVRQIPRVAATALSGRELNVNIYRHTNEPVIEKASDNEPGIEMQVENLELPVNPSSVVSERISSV

Mu-type opioid receptor = Mu-type opioid receptor (Homo sapiens, UniProt P35372); test: Inhibition of mu opioid receptor
[5] = target: Sodium-dependent serotonin transporter (Homo sapiens, UniProt P31645); test: Inhibition of SERT
[6] = target: Kappa-type opioid receptor (Homo sapiens, UniProt P41145); test: Inhibition of kappa opioid receptor
[7] = target: T3, Alpha-2A adrenergic receptor (Homo sapiens, UniProt P08913); test: Inhibition of alpha2A adrenergic receptor
T3 sequence (P08913 whole entry): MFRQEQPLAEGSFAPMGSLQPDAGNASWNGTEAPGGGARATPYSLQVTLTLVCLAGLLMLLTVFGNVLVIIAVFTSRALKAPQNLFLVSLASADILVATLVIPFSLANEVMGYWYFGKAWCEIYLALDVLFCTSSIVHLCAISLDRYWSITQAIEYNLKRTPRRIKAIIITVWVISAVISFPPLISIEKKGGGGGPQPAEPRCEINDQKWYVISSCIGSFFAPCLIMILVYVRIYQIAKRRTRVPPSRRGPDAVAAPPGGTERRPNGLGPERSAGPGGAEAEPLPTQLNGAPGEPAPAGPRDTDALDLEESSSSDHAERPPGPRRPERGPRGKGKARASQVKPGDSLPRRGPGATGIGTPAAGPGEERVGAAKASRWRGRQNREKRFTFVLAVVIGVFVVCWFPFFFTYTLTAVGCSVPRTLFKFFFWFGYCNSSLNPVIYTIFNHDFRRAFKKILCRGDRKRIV

D(2) dopamine receptor = D(2) dopamine receptor (Homo sapiens, UniProt P14416); test: Inhibition of dopamine D2 receptor
[8] = target: 5-hydroxytryptamine receptor 2A (Homo sapiens, UniProt P28223); test: Inhibition of 5HT2A (receptor)
[9] = target: Muscarinic acetylcholine receptor M3 (Homo sapiens, UniProt P20309); test: Inhibition of muscarinic M3 receptor
[10] = target: Sodium-dependent noradrenaline transporter (Homo sapiens, UniProt P23975); test: Inhibition of NET
[11] = target: T1, Growth hormone secretagogue receptor type 1; test: Agonist activity at human GHSR expressed in CHO cells assessed as increase in ghrelin-induced [3H]IP accumulation at 10 uM after 1 hr by scintillation counting relative to ghrelin; assay type: functional, cell-based; how it was run: as §1
[12] = Induction of growth hormone release from Sprague-Dawley rat pituitary cells at 1 uM after 20 mins by RIA assay relative to ghrelin; assay type: functional, Pituitary gland cell
How it was run: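 Pituitary cells from 6–8-week-old male SD rats plated on poly-D-lysine and cultured 3 days at 37 °C. Washed with DMEM assay buffer (20 mM Hepes, 0.3% BSA) and held 5 min at 37 °C. Treated with rat ghrelin or compound for 20 min, then GH release measured as % of maximal ghrelin response. Means of three determinations.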

Histamine H2 receptor, sequence (P25021 whole entry): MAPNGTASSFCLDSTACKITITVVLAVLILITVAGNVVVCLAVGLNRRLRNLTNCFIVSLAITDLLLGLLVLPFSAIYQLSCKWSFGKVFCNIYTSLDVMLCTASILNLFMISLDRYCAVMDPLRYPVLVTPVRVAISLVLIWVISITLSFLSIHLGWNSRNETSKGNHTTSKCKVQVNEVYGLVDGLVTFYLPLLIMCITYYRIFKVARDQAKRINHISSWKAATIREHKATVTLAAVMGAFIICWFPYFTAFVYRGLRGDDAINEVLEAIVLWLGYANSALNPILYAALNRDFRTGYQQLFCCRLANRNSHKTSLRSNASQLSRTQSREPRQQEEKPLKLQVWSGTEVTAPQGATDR
Mu-type opioid receptor, sequence (P35372 whole entry): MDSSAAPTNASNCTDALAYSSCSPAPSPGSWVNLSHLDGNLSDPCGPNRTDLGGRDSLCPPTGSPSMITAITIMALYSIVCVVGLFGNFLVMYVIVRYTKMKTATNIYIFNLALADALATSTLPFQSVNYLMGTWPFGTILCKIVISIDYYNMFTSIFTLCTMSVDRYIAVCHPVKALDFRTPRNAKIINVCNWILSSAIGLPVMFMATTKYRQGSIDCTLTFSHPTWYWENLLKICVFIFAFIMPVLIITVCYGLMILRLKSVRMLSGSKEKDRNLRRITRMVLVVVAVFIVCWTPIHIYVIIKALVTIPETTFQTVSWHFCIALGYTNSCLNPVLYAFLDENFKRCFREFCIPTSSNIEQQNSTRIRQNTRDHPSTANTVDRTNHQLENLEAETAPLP
Muscarinic acetylcholine receptor M3, sequence (P20309 whole entry): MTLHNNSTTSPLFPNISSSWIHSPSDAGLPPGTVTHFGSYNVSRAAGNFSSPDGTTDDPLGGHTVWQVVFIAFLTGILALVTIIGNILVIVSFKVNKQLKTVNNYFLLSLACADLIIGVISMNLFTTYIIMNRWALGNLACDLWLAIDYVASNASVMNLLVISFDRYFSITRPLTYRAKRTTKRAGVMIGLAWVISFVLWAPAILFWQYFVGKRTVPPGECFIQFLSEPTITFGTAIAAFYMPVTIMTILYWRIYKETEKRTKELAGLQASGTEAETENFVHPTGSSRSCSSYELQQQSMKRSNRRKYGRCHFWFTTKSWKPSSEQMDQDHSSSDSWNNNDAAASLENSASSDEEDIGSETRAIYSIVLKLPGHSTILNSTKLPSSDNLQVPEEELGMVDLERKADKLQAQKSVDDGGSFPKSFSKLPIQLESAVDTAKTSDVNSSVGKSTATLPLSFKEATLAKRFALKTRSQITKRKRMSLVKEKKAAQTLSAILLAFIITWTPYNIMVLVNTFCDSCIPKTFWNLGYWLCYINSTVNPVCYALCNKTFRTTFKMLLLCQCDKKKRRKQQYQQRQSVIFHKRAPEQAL
D(2) dopamine receptor, sequence (P14416 whole entry): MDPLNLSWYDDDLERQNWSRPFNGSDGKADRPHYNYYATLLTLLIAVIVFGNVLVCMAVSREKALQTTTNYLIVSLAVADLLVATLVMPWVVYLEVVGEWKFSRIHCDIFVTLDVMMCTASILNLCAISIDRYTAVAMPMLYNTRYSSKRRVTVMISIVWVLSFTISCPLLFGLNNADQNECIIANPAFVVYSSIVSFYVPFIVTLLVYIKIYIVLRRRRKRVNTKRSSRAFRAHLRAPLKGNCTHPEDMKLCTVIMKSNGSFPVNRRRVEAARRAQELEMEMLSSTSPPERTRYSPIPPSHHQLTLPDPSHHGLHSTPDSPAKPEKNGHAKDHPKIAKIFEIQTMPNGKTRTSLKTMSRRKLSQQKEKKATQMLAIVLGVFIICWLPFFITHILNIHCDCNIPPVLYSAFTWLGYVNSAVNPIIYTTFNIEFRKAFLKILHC
Sodium-dependent dopamine transporter, sequence (Q01959 whole entry): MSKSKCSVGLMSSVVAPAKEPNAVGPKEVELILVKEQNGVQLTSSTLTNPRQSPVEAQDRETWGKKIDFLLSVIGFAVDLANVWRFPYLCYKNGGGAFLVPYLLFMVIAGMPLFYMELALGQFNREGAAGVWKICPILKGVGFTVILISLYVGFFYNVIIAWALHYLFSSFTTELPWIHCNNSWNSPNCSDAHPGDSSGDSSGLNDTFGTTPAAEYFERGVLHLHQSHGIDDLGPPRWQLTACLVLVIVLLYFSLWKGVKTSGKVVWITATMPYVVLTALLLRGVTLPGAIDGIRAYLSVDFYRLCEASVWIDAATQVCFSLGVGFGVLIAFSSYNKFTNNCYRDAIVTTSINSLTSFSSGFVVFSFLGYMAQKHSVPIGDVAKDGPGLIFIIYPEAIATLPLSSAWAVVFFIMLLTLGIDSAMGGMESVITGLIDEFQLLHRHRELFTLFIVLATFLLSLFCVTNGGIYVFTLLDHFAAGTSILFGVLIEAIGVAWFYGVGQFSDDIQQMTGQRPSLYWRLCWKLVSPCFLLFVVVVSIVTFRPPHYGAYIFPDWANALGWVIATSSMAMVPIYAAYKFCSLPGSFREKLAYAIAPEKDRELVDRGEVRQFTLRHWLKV
Sodium-dependent noradrenaline transporter, sequence (P23975 whole entry): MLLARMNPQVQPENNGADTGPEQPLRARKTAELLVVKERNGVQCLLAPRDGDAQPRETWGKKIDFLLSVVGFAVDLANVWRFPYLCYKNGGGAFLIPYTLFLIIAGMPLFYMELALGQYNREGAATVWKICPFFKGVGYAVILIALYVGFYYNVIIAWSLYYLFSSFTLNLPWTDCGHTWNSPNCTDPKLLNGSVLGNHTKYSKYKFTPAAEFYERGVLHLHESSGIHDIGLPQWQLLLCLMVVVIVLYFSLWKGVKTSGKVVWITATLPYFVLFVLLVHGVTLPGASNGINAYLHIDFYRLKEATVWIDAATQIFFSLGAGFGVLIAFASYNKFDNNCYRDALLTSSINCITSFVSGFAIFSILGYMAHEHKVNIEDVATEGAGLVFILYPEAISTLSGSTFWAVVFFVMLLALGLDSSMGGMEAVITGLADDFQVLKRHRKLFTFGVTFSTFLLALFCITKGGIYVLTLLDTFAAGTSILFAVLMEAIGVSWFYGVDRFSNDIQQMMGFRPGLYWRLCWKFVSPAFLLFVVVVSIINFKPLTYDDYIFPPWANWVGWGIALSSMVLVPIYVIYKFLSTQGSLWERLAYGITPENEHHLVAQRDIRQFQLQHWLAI
Sodium-dependent serotonin transporter, sequence (P31645 whole entry): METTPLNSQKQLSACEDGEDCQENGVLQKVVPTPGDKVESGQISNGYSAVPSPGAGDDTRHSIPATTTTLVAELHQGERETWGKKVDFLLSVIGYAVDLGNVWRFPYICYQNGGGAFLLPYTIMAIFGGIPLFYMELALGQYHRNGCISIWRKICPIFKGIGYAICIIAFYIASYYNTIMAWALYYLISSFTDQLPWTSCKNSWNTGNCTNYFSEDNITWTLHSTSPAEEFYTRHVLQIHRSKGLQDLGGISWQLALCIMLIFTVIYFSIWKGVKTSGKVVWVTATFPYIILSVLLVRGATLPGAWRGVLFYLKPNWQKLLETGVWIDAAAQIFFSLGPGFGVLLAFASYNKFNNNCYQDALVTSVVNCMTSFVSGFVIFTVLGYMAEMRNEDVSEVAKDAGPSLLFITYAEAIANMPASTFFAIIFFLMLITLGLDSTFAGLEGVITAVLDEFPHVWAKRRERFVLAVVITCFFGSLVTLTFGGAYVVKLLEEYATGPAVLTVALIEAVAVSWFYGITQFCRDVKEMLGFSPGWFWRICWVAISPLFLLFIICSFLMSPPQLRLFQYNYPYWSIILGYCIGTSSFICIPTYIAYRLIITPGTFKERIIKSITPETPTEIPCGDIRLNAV
Growth hormone secretagogue receptor type 1 (Rattus norvegicus), sequence (O08725 whole entry): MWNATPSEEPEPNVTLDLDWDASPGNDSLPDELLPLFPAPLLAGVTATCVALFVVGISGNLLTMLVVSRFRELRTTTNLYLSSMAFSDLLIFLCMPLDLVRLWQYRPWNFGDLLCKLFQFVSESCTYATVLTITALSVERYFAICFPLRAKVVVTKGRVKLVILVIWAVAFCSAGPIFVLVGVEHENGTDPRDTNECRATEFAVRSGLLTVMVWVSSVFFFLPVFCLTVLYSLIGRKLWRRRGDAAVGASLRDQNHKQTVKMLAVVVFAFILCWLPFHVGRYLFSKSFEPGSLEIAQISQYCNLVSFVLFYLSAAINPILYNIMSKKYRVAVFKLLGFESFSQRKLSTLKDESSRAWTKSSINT
5-hydroxytryptamine receptor 2A, sequence (P28223 whole entry): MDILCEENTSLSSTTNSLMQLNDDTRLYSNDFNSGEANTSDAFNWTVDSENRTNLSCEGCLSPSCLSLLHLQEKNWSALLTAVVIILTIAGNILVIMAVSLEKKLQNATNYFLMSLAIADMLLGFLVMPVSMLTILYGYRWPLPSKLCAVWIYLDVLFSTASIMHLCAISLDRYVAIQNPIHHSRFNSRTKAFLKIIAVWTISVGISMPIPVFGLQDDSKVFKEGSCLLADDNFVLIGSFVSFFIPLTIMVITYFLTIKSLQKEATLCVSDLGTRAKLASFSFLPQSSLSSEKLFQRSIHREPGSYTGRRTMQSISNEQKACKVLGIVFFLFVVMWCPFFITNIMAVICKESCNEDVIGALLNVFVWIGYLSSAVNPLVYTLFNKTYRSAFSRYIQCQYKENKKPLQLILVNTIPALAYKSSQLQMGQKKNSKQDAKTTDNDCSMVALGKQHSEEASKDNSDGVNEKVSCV
T1 sequence (Q92847 whole entry): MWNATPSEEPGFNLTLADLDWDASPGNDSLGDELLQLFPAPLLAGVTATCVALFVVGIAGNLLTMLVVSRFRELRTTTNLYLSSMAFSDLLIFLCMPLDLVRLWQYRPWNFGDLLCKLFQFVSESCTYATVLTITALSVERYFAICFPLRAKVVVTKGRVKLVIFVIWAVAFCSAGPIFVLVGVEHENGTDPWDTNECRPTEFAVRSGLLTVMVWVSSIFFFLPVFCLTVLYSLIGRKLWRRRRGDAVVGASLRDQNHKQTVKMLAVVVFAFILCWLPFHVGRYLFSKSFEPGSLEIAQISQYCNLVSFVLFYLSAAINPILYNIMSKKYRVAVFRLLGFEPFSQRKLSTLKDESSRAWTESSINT

| SMILES | IC50 [1] [µM] | Activity [2] [%] | Ki [3] [µM] | Ki (D(3) dopamine receptor) [µM] | Ki (Histamine H2 receptor) [µM] | Ki [4] [µM] | Ki (Mu-type opioid receptor) [µM] | Ki [5] [µM] | Ki [6] [µM] | Ki [7] [µM] | Ki (D(2) dopamine receptor) [µM] | Ki [8] [µM] | Ki [9] [µM] | Ki [10] [µM] | Activity [11] [%] | Activity [12] [%] |
| --- | --- | --- | --- | --- | --- | --- | --- | --- | --- | --- | --- | --- | --- | --- | --- | --- |
| Cc1noc(C)c1-c1ccc(C(=O)N2CCN(C(=O)c3ccc4cc[nH]c4c3)[C@@H](C)C2)cc1 | 0.245 | 5 | – | – | – | – | – | – | – | – | – | – | – | – | – | – |
| C[C@H]1CN(C(=O)c2ccc(-c3ccncc3)cc2)CCN1C(=O)c1ccc2cc[nH]c2c1 | 0.0127 | -2 | – | – | – | – | – | – | – | – | – | – | – | – | – | – |
| Cc1ccccc1-c1ccc(C(=O)N2CCN(C(=O)c3ccc4cc[nH]c4c3)[C@@H](C)C2)cc1F | 0.009 | 16 | – | – | – | – | – | – | – | – | – | – | – | – | – | – |
| C[C@H]1CN(C(=O)c2ccc(-c3cn[nH]c3)cc2)CCN1C(=O)c1ccc2cc[nH]c2c1 | 0.123 | 17 | – | – | – | – | – | – | – | – | – | – | – | – | – | – |
| C[C@H]1CN(C(=O)c2ccc(N3CCOCC3)cc2)CCN1C(=O)c1ccc2cc[nH]c2c1 | 0.339 | – | – | – | – | – | – | – | – | – | – | – | – | – | – | – |
| C[C@H]1CN(C(=O)c2ccc(-c3ccc(F)cc3)cc2)CCN1C(=O)c1ccc2cc[nH]c2c1 | 0.064 | – | > 10 | > 10 | > 10 | > 10 | > 10 | > 10 | > 10 | > 10 | > 10 | > 10 | > 10 | > 10 | – | – |
| C[C@H]1CN(C(=O)c2ccc(-c3ccccc3C(F)(F)F)cc2)CCN1C(=O)c1ccc2cc[nH]c2c1 | 0.0041 | 28 | > 10 | > 10 | > 10 | > 10 | > 10 | > 10 | > 10 | > 10 | > 10 | > 10 | > 10 | > 10 | 24 | 21 |
| COc1ccccc1-c1ccc(C(=O)N2CCN(C(=O)c3ccc4cc[nH]c4c3)[C@@H](C)C2)cc1 | 0.026 | – | > 10 | > 10 | > 10 | > 10 | > 10 | > 10 | > 10 | > 10 | > 10 | > 10 | > 10 | > 10 | – | – |
| COc1cccc(-c2ccc(C(=O)N3CCN(C(=O)c4ccc5cc[nH]c5c4)C[C@@H]3C)cc2)c1 | 0.28 | – | – | – | – | – | – | – | – | – | – | – | – | – | – | – |
| C[C@H]1CN(C(=O)c2ccc(-c3ccc(OC(F)(F)F)cc3)cc2)CCN1C(=O)c1ccc2cc[nH]c2c1 | 0.136 | – | > 10 | > 10 | > 10 | > 10 | > 10 | > 10 | > 10 | > 10 | > 10 | > 10 | > 10 | > 10 | – | – |
| COc1cccc(-c2ccc(C(=O)N3CCN(C(=O)c4ccc5cc[nH]c5c4)C[C@H]3C)cc2)c1 | 0.068 | – | – | – | – | – | – | – | – | – | – | – | – | – | – | – |
| C[C@H]1CN(C(=O)c2ccc(-c3ccccc3Cl)cn2)CCN1C(=O)c1ccc2cc[nH]c2c1 | 0.0372 | 18 | – | – | – | – | – | – | – | – | – | – | – | – | – | – |
| C[C@H]1CN(C(=O)c2ccc(-c3ccccn3)cc2)CCN1C(=O)c1ccc2cc[nH]c2c1 | 0.0422 | 12 | – | – | – | – | – | – | – | – | – | – | – | – | – | – |
| Cc1cc(-c2ccccc2)ccc1C(=O)N1CCN(C(=O)c2ccc3cc[nH]c3c2)[C@@H](C)C1 | 0.0143 | 36 | – | – | – | – | – | – | – | – | – | – | – | – | – | – |
| C[C@H]1CN(C(=O)c2ccc(-c3cccc(F)c3)cc2)CCN1C(=O)c1ccc2cc[nH]c2c1 | 0.147 | – | > 10 | > 10 | > 10 | > 10 | > 10 | > 10 | > 10 | > 10 | > 10 | > 10 | > 10 | > 10 | – | – |
| COc1ccc(-c2ccc(C(=O)N3CCN(C(=O)c4ccc5cc[nH]c5c4)[C@@H](C)C3)cc2)cc1 | 0.007 | 34 | > 10 | > 10 | > 10 | > 10 | > 10 | > 10 | > 10 | > 10 | > 10 | > 10 | > 10 | > 10 | 33 | – |
| C[C@H]1CN(C(=O)c2ccc(-c3ccccc3Cl)nc2)CCN1C(=O)c1ccc2cc[nH]c2c1 | 0.013 | 14 | – | – | – | – | – | – | – | – | – | – | – | – | – | – |
| COc1cccc(-c2ccc(C(=O)N3CCN(C(=O)c4ccc5cc[nH]c5c4)[C@H](C)C3)cc2)c1 | 0.64 | – | > 10 | > 10 | > 10 | > 10 | > 10 | > 10 | > 10 | > 10 | > 10 | > 10 | > 10 | > 10 | – | – |
| O=C(c1ccc(-c2ccccc2)cc1)N1CCCN(C(=O)c2ccc3cc[nH]c3c2)CC1 | 6.5 | – | – | – | – | – | – | – | – | – | – | – | – | – | – | – |
| C[C@H]1CN(C(=O)c2ccc(-c3cncs3)cc2)CCN1C(=O)c1ccc2cc[nH]c2c1 | 0.065 | 5 | – | – | – | – | – | – | – | – | – | – | – | – | – | – |
| C[C@H]1CN(C(=O)c2ccc(-c3cccnc3)cc2)CCN1C(=O)c1ccc2cc[nH]c2c1 | 0.143 | 21 | – | – | – | – | – | – | – | – | – | – | – | – | – | – |
| C[C@H]1CN(C(=O)c2ccc(-c3cccc(OC(F)(F)F)c3)cc2)CCN1C(=O)c1ccc2cc[nH]c2c1 | 0.0465 | – | > 10 | > 10 | > 10 | > 10 | > 10 | > 10 | > 10 | > 10 | > 10 | > 10 | > 10 | > 10 | – | – |
| C[C@H]1CN(C(=O)c2ccc(-c3ccccc3)nc2)CCN1C(=O)c1ccc2cc[nH]c2c1 | 0.02 | 19 | – | – | – | – | – | – | – | – | – | – | – | – | – | – |
| C[C@H]1CN(C(=O)c2csc(-c3ccccc3F)n2)CCN1C(=O)c1ccc2cc[nH]c2c1 | 0.0337 | 14 | – | – | – | – | – | – | – | – | – | – | – | – | – | – |
| C[C@H]1CN(C(=O)c2ccc(-c3ccccc3)cc2)CCN1C(=O)c1ccc2cc[nH]c2c1 | 0.006 | 26 | > 10 | > 10 | > 10 | > 10 | > 10 | > 10 | > 10 | > 10 | > 10 | > 10 | > 10 | > 10 | 29 | – |
| C[C@H]1CN(C(=O)c2ccc(-c3cccc(C(F)(F)F)c3)cc2)CCN1C(=O)c1ccc2cc[nH]c2c1 | 0.077 | – | > 10 | > 10 | > 10 | > 10 | > 10 | > 10 | > 10 | > 10 | > 10 | > 10 | > 10 | > 10 | – | – |
| C[C@H]1CN(C(=O)c2ccc(-c3ccccc3)cc2F)CCN1C(=O)c1ccc2cc[nH]c2c1 | 0.0177 | 43 | – | – | – | – | – | – | – | – | – | – | – | – | – | – |
| COc1cccc(-c2ccc(C(=O)N3CCN(C(=O)c4ccc5cc[nH]c5c4)CC3)cc2)c1 | 0.025 | – | – | – | – | – | – | – | – | – | – | – | – | – | – | – |
